# From ChEMBL document CHEMBL5058577, “EUbOPEN Chemogenomics Library 2 (Multiplex)” (2022)
# System: U2OS
# Experiment: Multiplex assay against U2OS
# Type: toxicity, cell-based
# Settings: human
# Method in brief: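 At seeding, live cells were stained with Hoechst33342, BioTracker Green Microtubule Cytoskeleton Dye, MitoTracker Red and Annexin V Alexa Fluor 680. After compound addition they were imaged on a CQ1 microscope at 37°C and 5% CO2, and CellPathfinder machine-learning gating sorted them into Hoechst high-intensity objects or normal cells, with normal cells further split into healthy, pyknosed or fragmented nuclei and pyknosed cells into mitotic or apoptotic. Tubulin, mitochondrial-mass and membrane-permeability phenotypes are given as per cents of cells with healthy nuclei.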
# [1] = 12 h, 1 µM, compound concentration 1 uM, replicate 1
# [2] = 12 h, 1 µM, compound concentration 1 uM, replicate 2
# [3] = 12 h, 10 µM, compound concentration 10 uM, replicate 1
# [4] = 12 h, 10 µM, compound concentration 10 uM, replicate 2
# [5] = 24 h, 1 µM, compound concentration 1 uM, replicate 1
# [6] = 24 h, 1 µM, compound concentration 1 uM, replicate 2
# [7] = 24 h, 10 µM, compound concentration 10 uM, replicate 1
# [8] = 24 h, 10 µM, compound concentration 10 uM, replicate 2
# [9] = 48 h, 1 µM, compound concentration 1 uM, replicate 1
# [10] = 48 h, 1 µM, compound concentration 1 uM, replicate 2
# [11] = 48 h, 10 µM, compound concentration 10 uM, replicate 1
# [12] = 48 h, 10 µM, compound concentration 10 uM, replicate 2
smiles,measurement,setting,value
O=C(Nc1cc(-c2ccccc2)nn1-c1ccccc1F)c1ccc([N+](=O)[O-])cc1,Population Apoptotic (%),[1],86%
same,Population Fragmented Nuclei (%),[1],25%
same,Population Healthy Nuclei (%),[1],66%
same,Population Hoechst High Intensity Objects (%),[1],4%
same,Population Membrane Permeable-Phenotype (%),[1],10%
same,Population Mitochondria Different-Phenotype (%),[1],4%
same,Population Mitotic Cells (%),[1],13%
same,Population Normal (%),[1],95%
same,Population Pyknosed Nuclei (%),[1],8%
same,Population Tubulin-Different-Phenotype (%),[1],4%
same,Total Cell Count,[1],293
same,Population Apoptotic (%),[2],91%
same,Population Fragmented Nuclei (%),[2],14%
same,Population Healthy Nuclei (%),[2],78%
same,Population Hoechst High Intensity Objects (%),[2],1%
same,Population Membrane Permeable-Phenotype (%),[2],9%
same,Population Mitotic Cells (%),[2],8%
same,Population Normal (%),[2],98%
same,Population Pyknosed Nuclei (%),[2],6%
same,Population Tubulin-Different-Phenotype (%),[2],9%
same,Total Cell Count,[2],182
same,Population Apoptotic (%),[3],66%
same,Population Fragmented Nuclei (%),[3],30%
same,Population Healthy Nuclei (%),[3],60%
same,Population Hoechst High Intensity Objects (%),[3],3%
same,Population Membrane Permeable-Phenotype (%),[3],11%
same,Population Mitochondria Different-Phenotype (%),[3],5%
same,Population Mitotic Cells (%),[3],33%
same,Population Normal (%),[3],96%
same,Population Pyknosed Nuclei (%),[3],9%
same,Population Tubulin-Different-Phenotype (%),[3],7%
same,Total Cell Count,[3],293
same,Population Apoptotic (%),[4],94%
same,Population Fragmented Nuclei (%),[4],12%
same,Population Healthy Nuclei (%),[4],73%
same,Population Hoechst High Intensity Objects (%),[4],0%
same,Population Mitochondria Different-Phenotype (%),[4],8%
same,Population Mitotic Cells (%),[4],5%
same,Population Normal (%),[4],100%
same,Population Pyknosed Nuclei (%),[4],13%
same,Population Tubulin-Different-Phenotype (%),[4],6%
same,Total Cell Count,[4],134
same,Population Apoptotic (%),[5],91%
same,Population Fragmented Nuclei (%),[5],24%
same,Population Healthy Nuclei (%),[5],68%
same,Population Hoechst High Intensity Objects (%),[5],3%
same,Population Membrane Permeable-Phenotype (%),[5],6%
same,Population Mitochondria Different-Phenotype (%),[5],4%
same,Population Mitotic Cells (%),[5],8%
same,Population Normal (%),[5],96%
same,Population Pyknosed Nuclei (%),[5],7%
same,Population Tubulin-Different-Phenotype (%),[5],5%
same,Total Cell Count,[5],342
same,Population Apoptotic (%),[6],100%
same,Population Fragmented Nuclei (%),[6],15%
same,Population Healthy Nuclei (%),[6],76%
same,Population Hoechst High Intensity Objects (%),[6],1%
same,Population Membrane Permeable-Phenotype (%),[6],9%
same,Population Mitochondria Different-Phenotype (%),[6],5%
same,Population Mitotic Cells (%),[6],0%
same,Population Normal (%),[6],98%
same,Population Pyknosed Nuclei (%),[6],8%
same,Population Tubulin-Different-Phenotype (%),[6],6%
same,Total Cell Count,[6],226
same,Population Apoptotic (%),[7],91%
same,Population Fragmented Nuclei (%),[7],25%
same,Population Healthy Nuclei (%),[7],64%
same,Population Hoechst High Intensity Objects (%),[7],1%
same,Population Membrane Permeable-Phenotype (%),[7],7%
same,Population Mitochondria Different-Phenotype (%),[7],3%
same,Population Mitotic Cells (%),[7],8%
same,Population Normal (%),[7],98%
same,Population Pyknosed Nuclei (%),[7],9%
same,Population Tubulin-Different-Phenotype (%),[7],5%
same,Total Cell Count,[7],353
same,Population Apoptotic (%),[8],100%
same,Population Fragmented Nuclei (%),[8],14%
same,Population Healthy Nuclei (%),[8],76%
same,Population Hoechst High Intensity Objects (%),[8],0%
same,Population Membrane Permeable-Phenotype (%),[8],11%
same,Population Mitochondria Different-Phenotype (%),[8],8%
same,Population Mitotic Cells (%),[8],0%
same,Population Normal (%),[8],99%
same,Population Tubulin-Different-Phenotype (%),[8],8%
same,Total Cell Count,[8],164
same,Population Apoptotic (%),[9],89%
same,Population Fragmented Nuclei (%),[9],17%
same,Population Healthy Nuclei (%),[9],73%
same,Population Hoechst High Intensity Objects (%),[9],2%
same,Population Membrane Permeable-Phenotype (%),[9],9%
same,Population Mitochondria Different-Phenotype (%),[9],5%
same,Population Mitotic Cells (%),[9],10%
same,Population Normal (%),[9],97%
same,Population Pyknosed Nuclei (%),[9],8%
same,Population Tubulin-Different-Phenotype (%),[9],5%
same,Total Cell Count,[9],475
same,Population Apoptotic (%),[10],90%
same,Population Fragmented Nuclei (%),[10],12%
same,Population Healthy Nuclei (%),[10],79%
same,Population Hoechst High Intensity Objects (%),[10],1%
same,Population Membrane Permeable-Phenotype (%),[10],6%
same,Population Mitochondria Different-Phenotype (%),[10],4%
same,Population Normal (%),[10],98%
same,Total Cell Count,[10],371
same,Population Apoptotic (%),[11],81%
same,Population Fragmented Nuclei (%),[11],20%
same,Population Healthy Nuclei (%),[11],67%
same,Population Hoechst High Intensity Objects (%),[11],2%
same,Population Membrane Permeable-Phenotype (%),[11],8%
same,Population Mitochondria Different-Phenotype (%),[11],4%
same,Population Mitotic Cells (%),[11],18%
same,Population Normal (%),[11],97%
same,Population Pyknosed Nuclei (%),[11],12%
same,Population Tubulin-Different-Phenotype (%),[11],6%
same,Total Cell Count,[11],445
same,Population Apoptotic (%),[12],89%
same,Population Fragmented Nuclei (%),[12],10%
same,Population Healthy Nuclei (%),[12],76%
same,Population Membrane Permeable-Phenotype (%),[12],11%
same,Population Mitochondria Different-Phenotype (%),[12],8%
same,Population Mitotic Cells (%),[12],10%
same,Population Pyknosed Nuclei (%),[12],13%
same,Population Tubulin-Different-Phenotype (%),[12],8%
same,Total Cell Count,[12],226
CN(C)C/C=C/C(=O)Nc1ccc(C(=O)N2CCCC(Nc3ncc(Cl)c(-c4c[nH]c5ccccc45)n3)C2)cc1 (stereo unspecified),Population Apoptotic (%),[1],77%
same,Population Fragmented Nuclei (%),[1],31%
same,Population Healthy Nuclei (%),[1],60%
same,Population Hoechst High Intensity Objects (%),[1],2%
same,Population Membrane Permeable-Phenotype (%),[1],5%
same,Population Mitochondria Different-Phenotype (%),[1],3%
same,Population Mitotic Cells (%),[1],22%
same,Population Normal (%),[1],97%
same,Population Pyknosed Nuclei (%),[1],8%
same,Population Tubulin-Different-Phenotype (%),[1],4%
same,Total Cell Count,[1],228
same,Population Apoptotic (%),[2],83%
same,Population Fragmented Nuclei (%),[2],18%
same,Population Healthy Nuclei (%),[2],77%
same,Population Hoechst High Intensity Objects (%),[2],0%
same,Population Membrane Permeable-Phenotype (%),[2],6%
same,Population Mitochondria Different-Phenotype (%),[2],5%
same,Population Mitotic Cells (%),[2],16%
same,Population Normal (%),[2],99%
same,Population Pyknosed Nuclei (%),[2],4%
same,Population Tubulin-Different-Phenotype (%),[2],8%
same,Total Cell Count,[2],139
same,Population Apoptotic (%),[3],80%
same,Population Fragmented Nuclei (%),[3],31%
same,Population Healthy Nuclei (%),[3],47%
same,Population Hoechst High Intensity Objects (%),[3],5%
same,Population Membrane Permeable-Phenotype (%),[3],33%
same,Population Mitochondria Different-Phenotype (%),[3],40%
same,Population Mitotic Cells (%),[3],20%
same,Population Normal (%),[3],94%
same,Population Pyknosed Nuclei (%),[3],20%
same,Population Tubulin-Different-Phenotype (%),[3],49%
same,Total Cell Count,[3],233
same,Population Apoptotic (%),[4],75%
same,Population Fragmented Nuclei (%),[4],25%
same,Population Healthy Nuclei (%),[4],54%
same,Population Hoechst High Intensity Objects (%),[4],2%
same,Population Membrane Permeable-Phenotype (%),[4],23%
same,Population Mitochondria Different-Phenotype (%),[4],42%
same,Population Mitotic Cells (%),[4],25%
same,Population Normal (%),[4],97%
same,Population Tubulin-Different-Phenotype (%),[4],37%
same,Total Cell Count,[4],121
same,Population Apoptotic (%),[5],93%
same,Population Fragmented Nuclei (%),[5],34%
same,Population Healthy Nuclei (%),[5],53%
same,Population Hoechst High Intensity Objects (%),[5],2%
same,Population Membrane Permeable-Phenotype (%),[5],7%
same,Population Mitochondria Different-Phenotype (%),[5],2%
same,Population Mitotic Cells (%),[5],6%
same,Population Normal (%),[5],97%
same,Population Pyknosed Nuclei (%),[5],11%
same,Population Tubulin-Different-Phenotype (%),[5],6%
same,Total Cell Count,[5],271
same,Population Apoptotic (%),[6],100%
same,Population Fragmented Nuclei (%),[6],21%
same,Population Healthy Nuclei (%),[6],67%
same,Population Hoechst High Intensity Objects (%),[6],0%
same,Population Membrane Permeable-Phenotype (%),[6],8%
same,Population Mitotic Cells (%),[6],0%
same,Population Normal (%),[6],99%
same,Population Tubulin-Different-Phenotype (%),[6],5%
same,Total Cell Count,[6],164
same,Population Apoptotic (%),[7],87%
same,Population Fragmented Nuclei (%),[7],39%
same,Population Healthy Nuclei (%),[7],35%
same,Population Hoechst High Intensity Objects (%),[7],9%
same,Population Membrane Permeable-Phenotype (%),[7],22%
same,Population Mitochondria Different-Phenotype (%),[7],33%
same,Population Mitotic Cells (%),[7],12%
same,Population Normal (%),[7],90%
same,Population Pyknosed Nuclei (%),[7],25%
same,Population Tubulin-Different-Phenotype (%),[7],29%
same,Total Cell Count,[7],239
same,Population Apoptotic (%),[8],97%
same,Population Fragmented Nuclei (%),[8],31%
same,Population Hoechst High Intensity Objects (%),[8],5%
same,Population Membrane Permeable-Phenotype (%),[8],21%
same,Population Mitochondria Different-Phenotype (%),[8],28%
same,Population Mitotic Cells (%),[8],2%
same,Population Normal (%),[8],94%
same,Population Pyknosed Nuclei (%),[8],32%
same,Population Tubulin-Different-Phenotype (%),[8],17%
same,Total Cell Count,[8],135
same,Population Apoptotic (%),[9],94%
same,Population Fragmented Nuclei (%),[9],29%
same,Population Healthy Nuclei (%),[9],60%
same,Population Hoechst High Intensity Objects (%),[9],3%
same,Population Membrane Permeable-Phenotype (%),[9],10%
same,Population Mitochondria Different-Phenotype (%),[9],3%
same,Population Mitotic Cells (%),[9],5%
same,Population Normal (%),[9],96%
same,Population Pyknosed Nuclei (%),[9],10%
same,Population Tubulin-Different-Phenotype (%),[9],5%
same,Total Cell Count,[9],339
same,Population Apoptotic (%),[10],96%
same,Population Fragmented Nuclei (%),[10],10%
same,Population Healthy Nuclei (%),[10],77%
same,Population Membrane Permeable-Phenotype (%),[10],3%
same,Population Mitotic Cells (%),[10],3%
same,Population Pyknosed Nuclei (%),[10],12%
same,Population Tubulin-Different-Phenotype (%),[10],3%
same,Total Cell Count,[10],221
same,Population Apoptotic (%),[11],100%
same,Population Fragmented Nuclei (%),[11],50%
same,Population Healthy Nuclei (%),[11],17%
same,Population Hoechst High Intensity Objects (%),[11],15%
same,Population Membrane Permeable-Phenotype (%),[11],47%
same,Population Mitochondria Different-Phenotype (%),[11],27%
same,Population Mitotic Cells (%),[11],0%
same,Population Normal (%),[11],84%
same,Population Pyknosed Nuclei (%),[11],32%
same,Population Tubulin-Different-Phenotype (%),[11],38%
same,Total Cell Count,[11],251
same,Population Healthy Nuclei (%),[12],18%
same,Population Hoechst High Intensity Objects (%),[12],9%
same,Population Membrane Permeable-Phenotype (%),[12],26%
same,Population Mitochondria Different-Phenotype (%),[12],19%
same,Population Normal (%),[12],90%
same,Population Pyknosed Nuclei (%),[12],31%
same,Population Tubulin-Different-Phenotype (%),[12],23%
same,Total Cell Count,[12],157
